Source: ChEMBL document CHEMBL4138215, “Discovery of caffeic acid phenethyl ester derivatives as novel myeloid differentiation protein 2 inhibitors for treatment of acute lung injury” (Eur J Med Chem, 2018)
The source made the active and inactive calls. The calls are words filed in the database; no cut-off is given here.

Columns and labels:
[1] = test system: Mus musculus; assay: Anti-inflammatory activity in LPS-induced C57BL/6 mouse model of acute lung injury assessed as inhibition of IL-6 levels in BALF at 20 mg/kg, ip pretreated for 30 mins followed by LPS challenge measured after 6 hrs by ELISA; assay type: functional, organism-based; details: C57/BL6
Summary of the method: (§1)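 ALI model in male C57BL/6 mice: i.p. pretreatment 30 min before intratracheal LPS (5 mg/kg), euthanasia at 6 h. BALF spun at 1000 rpm for 10 min and the supernatant kept; plasma also collected. IL-6 and TNF-α measured by ELISA as pg/ml, mean ± SEM, n = 7.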

[2] = test system: Peritoneal macrophage; assay: Anti-inflammatory activity in ICR mouse peritoneal macrophages assessed inhibition of LPS-induced TNF-alpha production preincubated for 30 to 60 mins followed by LPS stimulation measured after 24 hrs by ELISA; assay type: functional, cell-based
Summary of the method: (§2)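 Primary peritoneal macrophages from thioglycollate-elicited ICR mice (3 mL i.p.), collected by PBS lavage and cultured in RPMI-1640 at 37 °C, 5% CO2. Plated at 4*10⁵ cells/well and grown 24 h. Pretreated with compound (30–60 min; screen at 10, dose-response 0.5–10), then LPS for 24 h. TNF-α in the conditioned medium measured by ELISA and expressed relative to LPS alone; DMSO as vehicle.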

[3] = test system: Mus musculus; assay: Anti-inflammatory activity in LPS-induced C57BL/6 mouse model of acute lung injury assessed as inhibition of IL-6 mRNA levels in lung tissue at 20 mg/kg, ip pretreated for 30 mins followed by LPS challenge measured after 6 hrs by RT-PCR analysis; assay type: functional, organism-based; details: C57/BL6
Summary of the method: (§3)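 Male C57BL/6 mice given i.p. pretreatment 30 min before intratracheal LPS 5 mg/kg, lungs taken at 6 h. IL-6 and TNF-α mRNA in lung tissue normalized to β-actin and expressed relative to the LPS group.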

[4] = test system: Mus musculus; assay: Anti-inflammatory activity in LPS-induced C57BL/6 mouse model of acute lung injury assessed as inhibition of IL-6 levels in plasma at 20 mg/kg, ip pretreated for 30 mins followed by LPS challenge measured after 6 hrs by ELISA; assay type: functional, organism-based; details: C57/BL6; summary of the method: as §1
[5] = test system: Mus musculus; assay: Anti-inflammatory activity in LPS-induced C57BL/6 mouse model of acute lung injury assessed as inhibition of TNF-alpha levels in plasma at 20 mg/kg, ip pretreated for 30 mins followed by LPS challenge measured after 6 hrs by ELISA; assay type: functional, organism-based; details: C57/BL6; summary of the method: as §1
[6] = biological target: Toll-like receptor 4 (Homo sapiens) (UniProt O00206); assay: Binding affinity to TLR4 (unknown origin) by SPR analysis
Toll-like receptor 4 (Homo sapiens), sequence (O00206 whole entry): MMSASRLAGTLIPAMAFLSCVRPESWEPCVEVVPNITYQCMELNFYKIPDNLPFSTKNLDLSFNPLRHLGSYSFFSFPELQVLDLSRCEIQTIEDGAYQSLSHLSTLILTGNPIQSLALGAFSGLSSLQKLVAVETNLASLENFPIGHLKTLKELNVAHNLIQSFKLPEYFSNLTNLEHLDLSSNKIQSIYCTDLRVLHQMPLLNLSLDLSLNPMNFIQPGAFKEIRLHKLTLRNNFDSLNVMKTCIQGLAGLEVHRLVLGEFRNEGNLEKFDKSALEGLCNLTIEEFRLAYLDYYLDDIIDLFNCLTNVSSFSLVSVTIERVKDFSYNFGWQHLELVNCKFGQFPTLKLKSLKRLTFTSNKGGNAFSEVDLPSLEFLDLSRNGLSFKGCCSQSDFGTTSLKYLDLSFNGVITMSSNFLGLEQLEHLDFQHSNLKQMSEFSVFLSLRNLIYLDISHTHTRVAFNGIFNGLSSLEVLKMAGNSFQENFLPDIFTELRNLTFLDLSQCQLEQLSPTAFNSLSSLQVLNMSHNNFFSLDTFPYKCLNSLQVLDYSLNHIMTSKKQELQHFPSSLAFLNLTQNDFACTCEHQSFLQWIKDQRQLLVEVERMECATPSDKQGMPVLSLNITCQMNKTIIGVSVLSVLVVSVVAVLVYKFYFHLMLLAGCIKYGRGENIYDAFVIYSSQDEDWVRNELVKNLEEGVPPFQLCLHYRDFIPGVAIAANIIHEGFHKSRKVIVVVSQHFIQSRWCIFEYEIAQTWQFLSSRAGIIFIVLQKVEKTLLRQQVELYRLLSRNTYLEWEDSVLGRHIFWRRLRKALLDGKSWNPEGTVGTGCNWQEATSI
Summary of the method: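 SPR: TLR4 protein in acetate buffer immobilized after activation with 40 mM EDC/10 mM sNHS. Compound dilutions in PBS with 0.1% SDS, 0.05% Tween-20 and 5% DMSO; first channel used as reference. Association 120 s, dissociation 120 s, 25 °C; KD derived from binding kinetics.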

[7] = test system: Mus musculus; assay: Anti-inflammatory activity in LPS-induced C57BL/6 mouse model of acute lung injury assessed as inhibition of total cell count in BALF at 15 mg/kg, ip pretreated for 30 mins followed by LPS challenge measured after 6 hrs; assay type: functional, organism-based; details: C57/BL6
Summary of the method: (§4)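 Male C57BL/6 mice (n = 7) received 15 mg/kg i.p. in 200 µL, or vehicle, 30 min before intratracheal LPS 5 mg/kg; euthanized at 6 h. Total BALF cells counted as counts/ml. Lung MPO activity determined from absorbance change at 460 nm after a 30 min reaction and reported as U/g.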

[8] = test system: Mus musculus; assay: Anti-inflammatory activity in LPS-induced C57BL/6 mouse model of acute lung injury assessed as decrease in TNF-alpha production in lung tissue at 15 mg/kg, ip pretreated for 30 mins followed by LPS challenge measured after 6 hrs by immumohistochemical staining-based light microscopic analysis; assay type: functional, organism-based; details: C57/BL6
Summary of the method: (§5)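 Male C57BL/6 mice, 18–22 g, n = 7 per group. Compound given i.p. 15 mg/kg in 200 µL, or vehicle, 30 min before intratracheal LPS 5 mg/kg; killed 6 h later. Paraffin lung sections, 5 µm, treated with H2O2, blocked in 5% BSA, then primary anti-CD68 or anti-TNF-α overnight at 4 °C. HRP secondary 2 h at 37 °C, DAB stain, light microscopy at 200×.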

[9] = test system: Mus musculus; assay: Anti-inflammatory activity in LPS-induced C57BL/6 mouse model of acute lung injury assessed as decrease in interstitial edema in lung tissue at 15 mg/kg, ip pretreated for 30 mins followed by LPS challenge measured after 6 hrs by hematoxylin and eosin staining-based light microscopic analysis; assay type: functional, organism-based; details: C57/BL6
[10] = test system: Mus musculus; assay: Anti-inflammatory activity in LPS-induced C57BL/6 mouse model of acute lung injury assessed as inhibition of TNF-alpha levels in BALF at 20 mg/kg, ip pretreated for 30 mins followed by LPS challenge measured after 6 hrs by ELISA; assay type: functional, organism-based; details: C57/BL6; summary of the method: as §1
[11] = test system: Mus musculus; assay: Anti-inflammatory activity in LPS-induced C57BL/6 mouse model of acute lung injury assessed as inhibition of myeloperoxidase activity in lung tissue at 15 mg/kg, ip pretreated for 30 mins followed by LPS challenge measured after 6 hrs by H2O2 substrate based assay; assay type: functional, organism-based; details: C57/BL6; summary of the method: as §4
[12] = test system: Mus musculus; assay: Anti-inflammatory activity in LPS-induced C57BL/6 mouse model of acute lung injury assessed as decrease in pulmonary congestion in lung tissue at 15 mg/kg, ip pretreated for 30 mins followed by LPS challenge measured after 6 hrs by hematoxylin and eosin staining-based light microscopic analysis; assay type: functional, organism-based; details: C57/BL6
[13] = test system: Mus musculus; assay: Anti-inflammatory activity in LPS-induced C57BL/6 mouse model of acute lung injury assessed as decrease in thicken alveolar septa at 15 mg/kg, ip pretreated for 30 mins followed by LPS challenge measured after 6 hrs by hematoxylin and eosin staining-based light microscopic analysis; assay type: functional, organism-based; details: C57/BL6
[14] = test system: Mus musculus; assay: Anti-inflammatory activity in LPS-induced C57BL/6 mouse model of acute lung injury assessed as decrease in CD68 production in lung tissue at 15 mg/kg, ip pretreated for 30 mins followed by LPS challenge measured after 6 hrs by immumohistochemical staining-based light microscopic analysis; assay type: functional, organism-based; details: C57/BL6; summary of the method: as §5
[15] = test system: Peritoneal macrophage; assay: Anti-inflammatory activity in ICR mouse peritoneal macrophages assessed inhibition of LPS-induced TNF-alpha production at 10 uM preincubated for 30 to 60 mins followed by LPS stimulation measured after 24 hrs by ELISA relative to control; assay type: functional; summary of the method: as §2
[16] = test system: Mus musculus; assay: Anti-inflammatory activity in LPS-induced C57BL/6 mouse model of acute lung injury assessed as decrease in lung tissue destruction at 15 mg/kg, ip pretreated for 30 mins followed by LPS challenge measured after 6 hrs by hematoxylin and eosin staining-based light microscopic analysis; assay type: functional, organism-based; details: C57/BL6
[17] = test system: Mus musculus; assay: Anti-inflammatory activity in LPS-induced C57BL/6 mouse model of acute lung injury assessed as inhibition of TNF-alpha mRNA levels in lung tissue at 20 mg/kg, ip pretreated for 30 mins followed by LPS challenge measured after 6 hrs by RT-PCR analysis; assay type: functional, organism-based; details: C57/BL6; summary of the method: as §3
[18] = test system: Mus musculus; assay: Anti-inflammatory activity in LPS-induced C57BL/6 mouse model of acute lung injury assessed as decrease in inflammatory infiltration in lung tissue at 15 mg/kg, ip pretreated for 30 mins followed by LPS challenge measured after 6 hrs by hematoxylin and eosin staining-based light microscopic analysis; assay type: functional, organism-based; details: C57/BL6
[19] = test system: Peritoneal macrophage; assay: Anti-inflammatory activity in ICR mouse peritoneal macrophages assessed inhibition of LPS-induced TNF-alpha production at 10 uM preincubated for 30 to 60 mins followed by LPS stimulation measured after 24 hrs by ELISA; assay type: functional, cell-based; summary of the method: as §2

| SMILES | inhibition [19] | also measured |
| --- | --- | --- |
| Cc1ncsc1/C=C/C(=O)N[C@@H](Cc1ccc(O)cc1)C(=O)OC(C)(C)C | – | inhibition [1]: Active; IC50 [2]: 2.05 µM; inhibition [2]: Dose-dependent effect; inhibition [3]: Active; inhibition [4]: Active; inhibition [5]: Active; Activity [6]: inactive; inhibition [7]: Active; Activity [8]: Active; Activity [9]: Active; inhibition [10]: Active; inhibition [11]: Active; Activity [12]: Active; Activity [13]: Active; Activity [14]: Active; inhibition at 10 µM [15]: 82.6%; Activity [16]: Active; inhibition [17]: Active; Activity [18]: Active |
| Cc1ncsc1/C=C/C(=O)NCCc1ccc(O)cc1 | Active | – |
| Cc1ncsc1/C=C/C(=O)N[C@@H](Cc1ccccc1)C(=O)O | inactive | – |
| O=C(/C=C/c1ccc2c(c1)OCO2)NCCc1ccccc1 | Active | – |
| Cc1ncsc1/C=C/C(=O)N[C@@H](Cc1ccccc1)C(=O)OC(C)(C)C | – | inhibition at 10 µM [15]: 68.7% |
| COc1ccc(/C=C/C(=O)NCCc2ccccc2)cc1 | Active | – |
| COc1ccc2cc(CCNC(=O)/C=C/c3scnc3C)[nH]c2c1 | inactive | – |
| Cc1ncsc1/C=C/C(=O)NCCCCc1ccccc1 | inactive | – |
| CCCCCCCNC(=O)/C=C/c1scnc1C | inactive | – |
| COc1ccc(/C=C/C(=O)NCCc2ccccc2)cc1OCc1ccc(C)cc1 | inactive | – |
| Cc1ncsc1/C=C/C(=O)NCCCc1ccccc1 | inactive | – |
| C=CCOc1ccc(/C=C/C(=O)NCCc2ccccc2)cc1 | Active | – |
| Cc1ncsc1/C=C/C(=O)NCCc1ccccc1 | – | inhibition at 10 µM [15]: 67.3% |
| COc1cccc(/C=C/C(=O)NCCc2ccccc2)c1OC | inactive | – |
| COc1ccc(/C=C/C(=O)NCCc2ccccc2)cc1OCc1ccccc1 | inactive | – |
| Cc1ncsc1/C=C/C(=O)N[C@@H](Cc1ccc(O)cc1)C(=O)O | inactive | – |
| CCCCCCCCCCNC(=O)/C=C/c1scnc1C | inactive | – |
| COc1cc(/C=C/C(=O)NCCc2ccccc2)ccc1OCc1ccccc1 | Active | – |
| CCCCCCCCNC(=O)/C=C/c1scnc1C | inactive | – |
| O=C(/C=C/c1ccc(O)c(O)c1)OCCc1ccccc1 [CAFFEIC ACID PHENETHYL ESTER] | – | inhibition [1]: Active; IC50 [2]: 4.31 µM; inhibition [4]: Active; inhibition [5]: Active; inhibition [7]: Active; inhibition [10]: Active; inhibition [11]: Active |
| Cc1ncsc1/C=C/C(=O)NCCc1cc2ccccc2[nH]1 | inactive | – |
| COc1cc(COc2cc(/C=C/C(=O)NCCc3ccccc3)ccc2OC)cc(OC)c1 | inactive | – |

| SMILES | inhibition [19] | also measured |
| --- | --- | --- |
| Cc1ncsc1/C=C(\C#N)C(=O)NCCc1ccccc1 | Active | – |
| COc1cc(OC)c(OC)cc1/C=C/C(=O)NCCc1ccccc1 | inactive | – |
| COc1cc(/C=C/C(=O)NCCc2ccccc2)ccc1O | Active | – |
| COc1cc(/C=C/C(=O)NCCc2ccccc2)cc(OC)c1OC | Active | – |
| COc1cc(/C=C/C(=O)NCCc2ccccc2)cc(Br)c1O | Active | – |
| CCOC(=O)[C@H](Cc1ccc(O)cc1)NC(=O)/C=C/c1scnc1C | – | IC50 [2]: 3.19 µM; inhibition [2]: Dose-dependent effect; inhibition at 10 µM [15]: 79.4% |
| O=C(/C=C/c1ccc(N2CCOCC2)cc1)NCCc1ccccc1 | Active | – |
| COc1ccc(/C=C/C(=O)NCCc2ccccc2)cc1OC | Active | – |
| Cc1ccc(/C=C/C(=O)NCCc2ccccc2)o1 | Active | – |
| O=C(/C=C/c1ccc(C(F)(F)F)cc1)NCCc1ccccc1 | inactive | – |
| COc1ccc(/C=C/C(=O)NCCc2ccccc2)c(OC)c1OC | inactive | – |
| O=C(/C=C/c1ccc([N+](=O)[O-])cc1)NCCc1ccccc1 | inactive | – |
| O=C(/C=C/c1cccnc1)NCCc1ccccc1 | Active | – |
| CCCCCCCCCNC(=O)/C=C/c1scnc1C | inactive | – |
| Cc1ccc(/C=C/C(=O)NCCc2ccccc2)s1 | Active | – |
| COc1ccc(/C=C/C(=O)NCCc2ccccc2)cc1O | Active | – |
| COc1cc(/C=C/C(=O)NCCc2ccccc2)ccc1OCc1ccc(C)cc1 | Active | – |
| O=C(/C=C/c1ccc(O)cc1)NCCc1ccccc1 | Active | – |
| Cc1ncsc1/C=C/C(=O)N1CCC(c2ccccc2)CC1 | inactive | – |
| COc1cc(OC)c(/C=C/C(=O)NCCc2ccccc2)c(OC)c1 | inactive | – |
| Cc1ncsc1/C=C/C(=O)NCCc1ccc(O)c(O)c1 | Active | – |
